ERAP1 HTS inh = human ERAP1 aminopeptidase inhibitors, primary screen, biochemical, single point, plate reader; Endoplasmic reticulum aminopeptidase 1 (Homo sapiens), Q9NZ08; recombinant ERAP1, Leu-AMC fluorescence, 60 min; inhibition, % at 10.7 µM; 340,000 compounds, 0.15% hits;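 active = mean replicate inhibition of at least 30%, or all replicates individually reaching that 30% level; inactive = mean below 30% and not every replicate reaching it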
miR122 inh = miR-122 Renilla sensor signal increase in Huh7, primary screen, miR-122 inhibitor project, cell-based, single point, plate reader. Huh7 miR-122 Renilla luciferase sensor, 48 h; neutral wells = 0, positive control = 100. activation (reporter increase), % at 12.5 µM. 340,000 compounds, 0.3% hits;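 active = mean replicate activation score at least 90 and every replicate individually at or above 90; inconclusive = only one of the two criteria met; inactive = neither criterion met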;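 also: higher luciferase means less miR-122 activity so hits act as miR-122 inhibitors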
F508del corr = F508del CFTR correction, initial screen, CFBE line, single point; activity (quench increase), % at 7.58 µM; CFBE cells, YFP halide quenching; stimulated with forskolin plus potentiator P3; % fluorescence drop versus neutral controls; 350,000 compounds, 0.36% hits;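 active = mean added fluorescence quench of at least 8% versus neutral control, with both replicates also reaching 8%; inconclusive = only one of the mean or replicate conditions met; inactive = mean below 8% and not both replicates reaching 8%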;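 also: cells transiently co-express mutant CFTR-F508del with the halide-sensitive YFP; corrector assay measuring rescue of mutant channel to the surface after 24 h compound exposure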
DENV2 CPE = inhibitors of DENV2 cytopathic effect, primary screen, cell-based, plate reader, single concentration; DENV2-infected cells, cytopathic effect rescue; CPE inhibition, % at 9.99 µM; 350,000 compounds, 1.7% hits; in the data active = CPE inhibition above about 20%, passing the limit was not always enough; inconclusive = no clear call, values can overlap the other calls; tested in BHK-21 cells
E-sel inducer = E-selectin induction in HUVECs, primary screen, imaging, HUVEC, immunofluorescence imaging, single point; P16581; normalized: neutral wells 0, TNF-alpha wells 100; activation, % at 7.58 µM; 260,000 compounds, 0.37% hits; AID 686992, 2013;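 active = mean E-selectin-positive cell signal at least 10% of the positive control, reached in at least 60% of replicates, without over 20% cell loss; inconclusive = no rule given, readout overlaps actives, possibly toxicity-flagged; inactive = the rest, including those meeting only one limit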
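Read-out basis: % PE-positive cells; Test system: HUVEC primary endothelial cells; Technique: immunofluorescence imaging; Dosing: single-point compound dose.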
GSIS activator = GLuc luminescence reporter in INS-1E cells, primary screen for activators of glucose-dependent secretion of insulin; INS-1E GLuc reporter insulin secretion, 2-3 h; activation, % at 16.6 µM; 370,000 compounds, 0.61% hits; AID 743287, 2014;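 active = lowest replicate activation of at least 40%, so every replicate reaches that level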
Hits are given with their value; – = inactive; ? = inconclusive; · = no result shown; [ ] = dose if it differs, or a comment. The list is not random: actives were taken first. Their share in the collection is about 2.6%.

SMILES	ERAP1 HTS inh	miR122 inh	F508del corr	DENV2 CPE	E-sel inducer	GSIS activator
Cc1ccc(S(=O)(=O)Nc2ccc3c(c2)CC(=O)N([C@H](C)CO)C[C@@H](C)[C@@H](CN(C)S(=O)(=O)c2ccc(C)cc2)O3)cc1	–	–	–	–	–	–
Cc1cc2ccccn2c1C(=O)c1ccccc1Br	–	–	–	41.7	·	–
Cc1ccccc1NC(=O)Nc1ccc2c(c1)C(=O)N(C)[C@H]1CC[C@@H](CC(=O)NCC3CC3)O[C@H]1CO2	–	217.8[16.7 µM]	–	–	–	–
C[C@@H]1CN([C@H](C)CO)C(=O)Cc2cc(NC(=O)CCCCCC(=O)Nc3ccccc3N)ccc2O[C@@H]1CN(C)C(=O)Nc1ccc(C(F)(F)F)cc1	·	–	–	–	·	–
C[C@H]1CCCCO[C@H](CN(C)C(=O)Nc2ccccc2)[C@@H](C)CN([C@@H](C)CO)C(=O)c2cc(NC(=O)Nc3ccc(C(F)(F)F)cc3)ccc2O1	·	·	?	60	–	–
O=C(NNS(=O)(=O)c1ccc(Cl)cc1)c1cccc(S(=O)(=O)N2CCOCC2)c1	–	249	–	–	·	–
C[C@@H]1CN([C@H](C)CO)C(=O)c2cc(NC(=O)CCCN(C)C)ccc2O[C@@H]1CN(C)Cc1ccc2c(c1)OCO2	–	·	–	·	–	–
COc1ccc(-c2ccc3n(c2=O)C[C@H]2[C@H](CO)[C@@H](C(=O)NCC4CC4)[C@@H]3N2S(C)(=O)=O)cc1	–	–	–	–	–	–
COc1ccc2c3c(n(C)c2c1)[C@H](CO)N(S(C)(=O)=O)CC31CCN(C(=O)c2ccccn2)CC1	·	·	–	77.3	–	–
C[C@@H]1CN([C@H](C)CO)C(=O)c2cc(NC(=O)CCC(F)(F)F)ccc2O[C@H]1CN(C)S(=O)(=O)c1ccccc1	–	–	–	–	–	–
Cc1c(Br)c([N+](=O)[O-])nn1C(C)C(=O)N1CCc2ccccc2C1 (stereo unspecified)	–	·	–	24	–	–
CC1=NN(S(=O)(=O)c2ccc(C)cc2)C(=O)c2ccccc2O1	–	–	–	–	–	–
CC(C)=CCOc1c2ccoc2cc2oc(=O)ccc12	–	–	–	125	·	·
C[C@H](CO)N1C[C@H](C)[C@@H](CN(C)C(=O)C2CCC2)Oc2cc(-c3cncnc3)ccc2S1(=O)=O	–	–	–	28.7	–	–
CCCC(=O)Nc1ccc2c(c1)C(=O)N(C)C[C@H](OC)[C@H](C)CN(Cc1ccncc1)[C@@H](C)CO2	·	–	–	·	–	–
CC(C)c1c(C(=O)N/N=C/c2cccc3ccccc23)nnn1-c1nonc1N	–	–	–	–	·	75
CC(C)[C@@H]1COCc2cn(nn2)CC[C@H](Cc2ccc(-c3ccccc3)cc2)C(=O)N1	·	·	·	·	·	–
COc1ccc(CN(C)C[C@H]2OCCCC[C@H](C)Oc3ccc(NS(=O)(=O)c4ccc(Cl)cc4)cc3C(=O)N([C@@H](C)CO)C[C@@H]2C)cc1	–	–	–	30	·	–
CC/C(=N\NC(=O)c1ccc2c(c1)OCO2)C12CC3CC(CC(C3)C1)C2	·	181	·	·	·	·
CCC(=O)N1[C@H](CO)[C@H](c2ccc(-c3ccccc3OC)cc2)[C@@H]1CNC(C)=O	–	·	–	–	–	–
Cc1ccc(-c2nnc3sc(-c4ccncc4)nn23)cc1	·	–	·	·	·	67
CN1C(=O)c2cc(NC(=O)c3cccc(F)c3)ccc2OC[C@H]2O[C@@H](CC(=O)NCC3CC3)CC[C@H]21	–	·	–	20.6	–	–
C[C@@H]1CN([C@@H](C)CO)C(=O)c2cc(NS(=O)(=O)c3ccccc3)ccc2O[C@@H](C)CCCCO[C@@H]1CN(C)Cc1ccncc1	–	–	–	49	·	–
CC(C)C(=O)N(c1ccc2oc(=O)sc2c1)S(=O)(=O)c1ccccc1	–	–	–	–	·	–
O=C(CC1CC1)N1CC2(C1)[C@H](c1ccccc1)[C@@H](CO)N2C(=O)c1cnccn1	–	·	–	–	–	–
SMILES	ERAP1 HTS inh	miR122 inh	F508del corr	DENV2 CPE	E-sel inducer	GSIS activator
O=C(CSc1ncccn1)N1CCN(S(=O)(=O)c2ccccc2)CC1	·	–	–	–	–	51
Cc1noc(C)c1S(=O)(=O)Nc1ccc2c(c1)C(=O)N([C@H](C)CO)C[C@H](C)[C@@H](CN(C)C(=O)Nc1ccccc1)O2	–	–	–	?	–	–
COc1ccc(CCNc2c3ccccc3nc3ccccc23)cc1OC	–	–	10.4	–	–	–
C[C@@H]1CN([C@H](C)CO)C(=O)c2cc(NS(=O)(=O)c3ccc(Cl)cc3)ccc2O[C@@H](C)CCCCO[C@H]1CN(C)S(=O)(=O)c1ccc(Cl)cc1	·	–	–	54	–	–
CCCNC(=O)c1ccc2c(=O)c(O)c(-c3ccc(C)cc3)[nH]c2c1	–	·	–	–	–	–
O=C(C[C@H]1CC[C@@H]2[C@H](COC[C@H](O)CN2C(=O)c2ccccc2)O1)Nc1ccc(-c2ccccc2)cc1	–	–	–	55	–	–

Source: PubChem BioAssay (Broad Institute)
